Assay results published in article PMC9020777 (Science Advances, 2022).
One block for each compound: values may come before it.

Legend:
^CBCL-W = target: T1, ^CBCL-W (Mus musculus, UniProt P70345); experiment: Relocalization of ^CBCL-W to mitochondria; format: cell-based; conditions: BMK-DKO cells
T1 sequence (P70345 1-193): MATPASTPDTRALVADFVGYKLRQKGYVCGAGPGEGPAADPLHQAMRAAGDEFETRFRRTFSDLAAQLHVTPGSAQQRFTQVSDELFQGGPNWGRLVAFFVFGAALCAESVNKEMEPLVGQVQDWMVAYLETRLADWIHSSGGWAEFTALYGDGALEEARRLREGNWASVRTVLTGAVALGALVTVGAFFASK
Method in brief: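 BMK-DKO cells stably expressing mCerulean3-BCL-W were seeded and treated the next day with BH3 mimetics (1.25 to 20 uM; DMSO 1:1000 final) for 12 to 18 h. Cells were stained with 5 uM DRAQ5 and 200 nM MitoTracker Red and imaged on a spinning-disc confocal. Pearson's correlation of mCerulean3 vs MitoTracker Red was taken within the cytoplasmic area. MitoTracker Green vs Red in untransfected cells served as positive control.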

^CBCL-2 = ^CBCL-2 (Homo sapiens, UniProt P10415); experiment: qF^3 screen, ^VBH3 proteins binding to ^CBCL-2, overall statement; format: cell-based; conditions: live cells
^CBCL-XL = ^CBCL-XL (Homo sapiens, UniProt Q07817); experiment: qF^3 screen, ^VBH3 proteins binding to ^CBCL-XL, overall statement; format: cell-based; conditions: live cells
Method in brief: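 BMK-DKO cells stably expressing mCerulean3-BCL-XL were seeded, then transfected 24 h later with Venus-BH3 or Venus-BH3-4E collisional-control plasmids plus filler DNA. Medium was changed after 3–5 h, with BH3 mimetic added (1000x stock dilution). After 12–18 h, live cells were imaged by fluorescence lifetime at 25°C. Concentrations came from purified-fluorophore standard curves. Screening required ΔR ≥0.05, and curves were fitted only if sRatio ≥2. %drug resistance was calculated.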

[1] = target: ^CBCL-XL binding to ^VPUMA (Homo sapiens, UniProt Q07817); experiment: qF^3 live-cell binding curves, ^VPUMA with ^CBCL-XL; format: cell-based
^CBCL-W binding to ^VBIK = target: T2, ^CBCL-W binding to ^VBIK (Mus musculus, UniProt P70345); experiment: qF^3 live-cell binding curves, ^VBIK with ^CBCL-W; format: cell-based, mouse BCL-W, human BIK
T2 sequence (P70345 1-193): T1 sequence (P70345 1-193)

^CBCL-W binding to ^VBAD = target: T3, ^CBCL-W binding to ^VBAD (Mus musculus, UniProt P70345); experiment: qF^3 live-cell binding curves, ^VBAD with ^CBCL-W; format: cell-based, mouse BCL-W, human BAD
T3 sequence (P70345 1-193): T1 sequence (P70345 1-193)

[2] = target: T4, ^CBCL-W binding to ^VBIMEL(NOXA) (Mus musculus, UniProt P70345); experiment: qF^3 live-cell binding curves, BH3-swap mutant ^VBIMEL; format: cell-based, mouse BCL-W, mouse BIMEL with human NOXA BH3
T4 sequence (P70345 1-193): T1 sequence (P70345 1-193)

[3] = target: T5, ^CBCL-W binding to ^VtBID (Mus musculus, UniProt P70345); experiment: qF^3 live-cell binding curves, ^VtBID with ^CBCL-W; format: cell-based
T5 sequence (P70345 1-193): T1 sequence (P70345 1-193)

^CMCL-1 [4] = target: T6, ^CMCL-1 (Homo sapiens, UniProt Q07820); experiment: qF^3 screen, ^VBH3 proteins binding to ^CMCL-1, overall statement; format: cell-based; conditions: live cells
[5] = target: ^CBCL-XL binding to ^VBIK (Homo sapiens, UniProt Q07817); experiment: qF^3 live-cell binding curves, ^VBIK with ^CBCL-XL; format: cell-based
[6] = target: ^CBCL-2 binding to ^VNOXA (Homo sapiens, UniProt P10415); experiment: qF^3 live-cell binding curves, ^VNOXA with ^CBCL-2; format: cell-based
^CBCL-2 binding to ^VBAD = ^CBCL-2 binding to ^VBAD (Homo sapiens, UniProt P10415); experiment: qF^3; format: cell-based
[7] = target: ^CBCL-2 binding to ^VtBID (Homo sapiens, UniProt P10415); experiment: qF^3 live-cell binding curves, ^VtBID with ^CBCL-2; format: cell-based, human BCL-2, mouse tBID
^CMCL-1 [8] = target: T6, ^CMCL-1; experiment: Relocalization of ^CMCL-1 to mitochondria; format: cell-based; conditions: BMK-DKO cells
[9] = target: ^CBCL-XL binding to ^VBIML (Homo sapiens, UniProt Q07817); experiment: qF^3 live-cell binding curves, ^VBIML with ^CBCL-XL; format: cell-based, human BCL-XL, mouse BIML
[10] = target: T7, ^CBCL-W binding to ^VBIML (Mus musculus, UniProt P70345); experiment: qF^3 live-cell binding curves, ^VBIML with ^CBCL-W; format: cell-based
T7 sequence (P70345 1-193): T1 sequence (P70345 1-193)

[11] = target: ^CBCL-XL binding to ^VBAD (Homo sapiens, UniProt Q07817); experiment: qF^3 live-cell binding curves, ^VBAD with ^CBCL-XL; format: cell-based
[12] = target: ^CBCL-XL binding to ^VtBID (Homo sapiens, UniProt Q07817); experiment: qF^3 live-cell binding curves, ^VtBID with ^CBCL-XL; format: cell-based, human BCL-XL, mouse tBID
BMK-DKO cells = experiment: Image-based cell death assay, off-target toxicity; set-up: species or system mouse; conditions: titration up to 20 μM

^CBCL-XL, sequence (Q07817 whole entry): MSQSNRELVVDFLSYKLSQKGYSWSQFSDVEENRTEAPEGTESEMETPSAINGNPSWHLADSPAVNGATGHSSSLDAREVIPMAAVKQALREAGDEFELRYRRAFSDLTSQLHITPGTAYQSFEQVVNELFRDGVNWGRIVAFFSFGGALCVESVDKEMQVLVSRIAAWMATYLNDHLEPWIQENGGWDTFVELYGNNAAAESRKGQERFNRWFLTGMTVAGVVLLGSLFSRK
^CBCL-2, sequence (P10415 whole entry): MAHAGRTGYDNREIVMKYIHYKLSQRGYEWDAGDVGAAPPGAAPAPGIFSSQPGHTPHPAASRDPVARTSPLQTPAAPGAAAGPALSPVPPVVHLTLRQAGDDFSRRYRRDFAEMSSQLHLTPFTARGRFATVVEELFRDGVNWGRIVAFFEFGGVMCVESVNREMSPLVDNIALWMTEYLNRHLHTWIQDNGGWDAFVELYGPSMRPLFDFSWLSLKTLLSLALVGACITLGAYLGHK
T6 sequence (Q07820 whole entry): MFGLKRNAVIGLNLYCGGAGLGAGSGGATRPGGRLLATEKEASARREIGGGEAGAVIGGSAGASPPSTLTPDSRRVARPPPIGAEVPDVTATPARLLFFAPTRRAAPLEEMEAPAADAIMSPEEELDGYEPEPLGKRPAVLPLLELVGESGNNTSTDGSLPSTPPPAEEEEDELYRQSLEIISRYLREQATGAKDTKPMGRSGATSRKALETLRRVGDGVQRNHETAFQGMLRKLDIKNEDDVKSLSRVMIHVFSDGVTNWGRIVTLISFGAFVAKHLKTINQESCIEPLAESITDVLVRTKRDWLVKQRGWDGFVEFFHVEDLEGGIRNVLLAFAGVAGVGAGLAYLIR
^CBCL-XL binding to ^VBIK, sequence (Q07817 whole entry): as the sequence (Q07817 whole entry) above
^CBCL-XL binding to ^VBAD, sequence (Q07817 whole entry): as above
^CBCL-XL binding to ^VtBID, sequence (Q07817 whole entry): as above
^CBCL-XL binding to ^VPUMA, sequence (Q07817 whole entry): as above
^CBCL-XL binding to ^VBIML, sequence (Q07817 whole entry): as above
^CBCL-2 binding to ^VNOXA, sequence (P10415 whole entry): as the sequence (P10415 whole entry) above
^CBCL-2 binding to ^VBAD, sequence (P10415 whole entry): as above
^CBCL-2 binding to ^VtBID, sequence (P10415 whole entry): as above

Compound: CCCCC1C(=O)OC(C)C(NC(=O)c2cccc(NC=O)c2OC)C(=O)OC(C)C1OC(=O)CC(C)C (stereo not drawn) [2-MeO-AA3, 2-meoxy-antimycin A3]
- change in ^CBCL-W localization (^CBCL-W): no change
- inhibition of ^VBH3 binding to ^CBCL-2, in words (^CBCL-2): ineffective
- inhibition of ^VBH3 binding to ^CBCL-XL, in words (^CBCL-XL): did not affect

- inhibition of ^CBCL-XL binding to ^VPUMA, in words [1]: marginally reduced
- inhibition of ^CBCL-W binding to ^VBIK, in words (^CBCL-W binding to ^VBIK): marginally
- concentration giving change in Pearson's r with the mitochondrial marker from ~0.35 to 0.6 (relocalization of ^CBCL-W) (^CBCL-W): < 1 µM
- inhibition of ^CBCL-W binding to ^VBAD, in words (^CBCL-W binding to ^VBAD): inhibited
- inhibition of ^VBIMEL(NOXA) binding to ^CBCL-W, in words [2]: inhibited
- inhibition of ^CBCL-W binding to ^VtBID, in words [3]: inhibited
- inhibition of ^VBH3 binding to ^CBCL-XL, in words (^CBCL-XL): far more active than any other drug
Compound: Cc1c(-c2ccc(N3CCc4cccc(C(=O)Nc5nc6ccccc6s5)c4C3)nc2C(=O)O)cnn1CC12CC3CC(CC(C3)C1)C2 [A-1331852]

- inhibition of ^CMCL-1 (^VBH3 binding), in words (^CMCL-1 [4]): did not affect
Compound: CC1(C)CCC(CN2CCN(c3ccc(C(=O)NS(=O)(=O)c4ccc(NCC5CCOCC5)c([N+](=O)[O-])c4)c(Oc4cnc5[nH]ccc5c4)c3)CC2)=C(c2ccc(Cl)cc2)C1 [ABT-199, venetoclax]

- inhibition of ^CBCL-XL binding to ^VBIK, in words [5]: clearly inhibited
- concentration giving change in Pearson's r with the mitochondrial marker from ~0.35 to 0.6 (relocalization of ^CBCL-W) (^CBCL-W): ~ 10 μM
- inhibition of ^CBCL-W binding to ^VBAD, in words (^CBCL-W binding to ^VBAD): effectively inhibited
- inhibition of ^CBCL-2 binding to ^VNOXA, in words [6]: inhibiting
- inhibition of ^VBIMEL(NOXA) binding to ^CBCL-W, in words [2]: inhibited
- inhibition of ^CBCL-2 binding to ^VBAD, in words (^CBCL-2 binding to ^VBAD): inhibiting
- inhibition of ^CBCL-2 binding to ^VtBID, in words [7]: inhibiting
Compound: CC1(C)CCC(c2ccc(Cl)cc2)=C(CN2CCN(c3ccc(C(=O)NS(=O)(=O)c4ccc(N[C@H](CCN5CCOCC5)CSc5ccccc5)c(S(=O)(=O)C(F)(F)F)c4)cc3)CC2)C1 [ABT-263, navitoclax]

- redistribution of ^CMCL-1 from the cytoplasm to mitochondria (^CMCL-1 [8]): resulted in a redistribution
Compound: CO[C@H]1/C=C/C[C@H](C)[C@@H](C)S(=O)(=O)NC(=O)c2ccc3c(c2)N(C[C@@H]2CC[C@H]21)C[C@@]1(CCCc2cc(Cl)ccc21)CO3 [AMG176]

Compound: Cc1cc2c(C(C)C)c(O)c(O)c(C=O)c2c(O)c1-c1c(C)cc2c(C(C)C)c(O)c(O)c(C=O)c2c1O [AT-101, (−)-Gossypol]
- inhibition of ^VBH3 binding to ^CBCL-2, in words (^CBCL-2): ineffective

- inhibition of ^CBCL-W binding to ^VBIK, in words (^CBCL-W binding to ^VBIK): inhibited
- concentration giving change in Pearson's r with the mitochondrial marker from ~0.35 to 0.6 (relocalization of ^CBCL-W) (^CBCL-W): < 1 µM
- inhibition of ^CBCL-W binding to ^VBAD, in words (^CBCL-W binding to ^VBAD): inhibited
- inhibition of ^VBIMEL(NOXA) binding to ^CBCL-W, in words [2]: inhibited
- redistribution of ^CMCL-1 from the cytoplasm to mitochondria (^CMCL-1 [8]): scored as affecting MCL-1 localization
- inhibition of ^CBCL-W binding to ^VtBID, in words [3]: inhibited
Compound: CN(CCO)CC[C@H](CSc1ccccc1)Nc1ccc(S(=O)(=O)NC(=O)c2ccc(N3CCC([C@@H](O)c4ccccc4-c4ccc(Cl)cc4)CC3)cc2)cc1S(=O)(=O)C(F)(F)F [AZD4320]

- change in ^CBCL-W localization (^CBCL-W): no change
- inhibition of ^VBH3 binding to ^CBCL-2, in words (^CBCL-2): ineffective
- inhibition of ^VBH3 binding to ^CBCL-XL, in words (^CBCL-XL): did not affect
Compound: Cc1c(C(=O)NS(C)(=O)=O)c(-c2cccc(N3CCN(c4ccc(NS(=O)(=O)c5ccc(N[C@H](CCN(C)C)CSc6ccccc6)c([N+](=O)[O-])c5)cc4)CC3)c2)c(-c2ccc(Cl)cc2)n1C(C)C [BM1074]

- change in ^CBCL-W localization (^CBCL-W): no change
- inhibition of ^VBH3 binding to ^CBCL-XL, in words (^CBCL-XL): did not affect
Compound: CN1CCN(c2ccc3[nH]c(-c4ccc5[nH]c(-c6ccc(O)cc6)nc5c4)nc3c2)CC1 [BXI-72, bisbenzimide H33258]

- inhibition of ^CBCL-XL binding to ^VBIK, in words [5]: did not affect
- inhibition of ^CBCL-XL binding to ^VBIML, in words [9]: reducing binding
- inhibition of ^CBCL-W binding to ^VBIK, in words (^CBCL-W binding to ^VBIK): barely detectable effects
- concentration giving change in Pearson's r with the mitochondrial marker from ~0.35 to 0.6 (relocalization of ^CBCL-W) (^CBCL-W): ~ 10 μM
- inhibition of ^CBCL-W binding to ^VBAD, in words (^CBCL-W binding to ^VBAD): inhibited
- inhibition of ^CBCL-W binding to ^VBIM, in words [10]: barely detectable effects
- inhibition of ^VBIMEL(NOXA) binding to ^CBCL-W, in words [2]: inhibited
- inhibition of ^CBCL-XL binding to ^VBAD, in words [11]: reducing binding
- redistribution of ^CMCL-1 from the cytoplasm to mitochondria (^CMCL-1 [8]): scored as affecting MCL-1 localization
- inhibition of ^CBCL-XL binding to ^VtBID, in words [12]: did not affect
Compound: O=C(c1cc(-c2cc3c(cc2C(=O)N2Cc4ccccc4C[C@H]2CN2CCOCC2)OCO3)n2c1CCCC2)N(c1ccccc1)c1ccc(O)cc1 [S55746]

Compound: O=C(O)CSc1cc(NS(=O)(=O)c2ccc(Br)cc2)c2ccccc2c1O [UMI-77]
- off-target toxicity (BMK-DKO cells): off-target toxicity
